# From ChEMBL document CHEMBL1148756, “Discovery of 3,3'-(2,4-diaminopteridine-6,7-diyl)diphenol as an isozyme-selective inhibitor of PI3K for the treatment of ischemia reperfusion injury associated with myocardial infarction” (J Med Chem, 2007)
# pIC50: −log10 of the molar value. Activity calls are given as the source filed them. No cut-off for these calls is given here.
# What was measured:
# [1] = target: Phosphatidylinositol 4,5-bisphosphate 3-kinase catalytic subunit gamma isoform (Homo sapiens, UniProt P48736); assay: Inhibition of recombinant PI3Kgamma
# Outline: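 Luminescence kinase assay with recombinant PI3K p120 gamma (250-500 ng/well), ambient temperature, in 20 mM Tris pH 7.4, 4 mM MgCl2, 10 mM NaCl, 50 µM PIP2 substrate. Compound added in DMSO at 100 to 0.001 µM final. ATP added from a 3 µM stock. Stopped after 90 min with Kinase-Glo and read by luminescence. IC50 from nonlinear curve fit.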
# [2] = target: Serine/threonine-protein kinase mTOR (Homo sapiens) (UniProt P42345); assay: Inhibition of VEGF-induced phosphorylation of mTOR at 10 uM
# Outline: (§1)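 HUVECs (passage 2-4) were serum-starved for 4 h in EBM-2, then exposed for 10 min to 20 ng/mL recombinant human VEGF with or without 10 µM compound in DMSO. Cells were PBS-rinsed and lysed in RIPA, and lysates were normalized by BCA. Samples were screened externally by Western-blot-based antibody panels covering 73 phosphorylated kinases.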
# [3] = Plasma concentration in Sprague-Dawley rat at 5.0 mg/kg, iv; type: ADME, organism-based; design: dose 5 mg/kg, route intravenous
# Outline: (§2)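 Male Sprague-Dawley rats (200-250 g, N = 5 per dose) were given a single iv tail bolus of 0.5 or 5 mg/kg in aqueous 9.5% Captisol. Jugular-catheter blood was drawn at 5, 15, 30 min and 1, 2, 4, 6, 8, 24 h. Plasma was acetonitrile-extracted and quantified by LC/MS/MS (calibration 1-10 000 ng/mL). Parameters were derived noncompartmentally, with CL = dose/AUC(0-inf) and Vdss = CL × MRT.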
# [4] = Volume of distribution at steady state in Sprague-Dawley rat at 0.5 mg/kg, iv; type: ADME, organism-based; design: dose 0.5 mg/kg, route intravenous; conditions: in vivo, read-out: Vdss; outline: as §2
# [5] = AUC (0 to infinity) in Sprague-Dawley rat at 0.5 mg/kg, iv; type: ADME, organism-based; design: time infinity, dose 0.5 mg/kg, route intravenous; conditions: plasma
# Outline: (§3)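 Male Sprague-Dawley rats (200-250 g, N = 5 per dose) given a single iv tail bolus in aqueous 9.5% Captisol. Serial plasma was taken via jugular catheter from 5 min to 24 h. Samples were acetonitrile-extracted with internal standard and quantified by LC/MS/MS (calibration 1-10 000 ng/mL). AUC(0-inf) came from noncompartmental analysis.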
# [6] = Half life in Sprague-Dawley rat at 0.5 mg/kg, iv; type: ADME, organism-based; design: dose 0.5 mg/kg, route intravenous; conditions: in vivo; outline: as §2
# [7] = Volume of distribution at steady state in Sprague-Dawley rat at 5.0 mg/kg, iv; type: ADME, organism-based; design: dose 5 mg/kg, route intravenous; conditions: in vivo, read-out: Vdss; outline: as §2
# [8] = Cmax in Sprague-Dawley rat at 5.0 mg/kg, iv; type: ADME, organism-based; design: dose 5 mg/kg, route intravenous; conditions: in vivo; outline: as §2
# [9] = target: RAC-alpha serine/threonine-protein kinase (Homo sapiens) (UniProt P31749); assay: Inhibition of FGF-induced AKT phosphorylation in HUVEC cells by Western blot at 10 uM; type: cell-based
# Outline: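 Serum-starved HUVECs were pretreated for 15 min with compound (0.125-10 µM) or vehicle, then stimulated for 5 min with 20 ng/mL recombinant bFGF. Cells were lysed in RIPA, protein was normalized by BCA, and lysates were run on SDS-PAGE. Blots were probed for phospho-Akt, stripped, and reprobed for total Akt.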
# [10] = Clearance in Sprague-Dawley rat at 5.0 mg/kg, iv; type: ADME, organism-based; design: dose 5 mg/kg, route intravenous; conditions: in vivo; outline: as §2
# [11] = Cmax in Sprague-Dawley rat at 0.5 mg/kg, iv; type: ADME, organism-based; design: dose 0.5 mg/kg, route intravenous; conditions: in vivo; outline: as §2
# [12] = AUC (0 to infinity) in Sprague-Dawley rat at 5.0 mg/kg, iv; type: ADME, organism-based; design: time infinity, dose 5 mg/kg, route intravenous; conditions: plasma; outline: as §3
# HUVEC = assay: Inhibition of VEGF-induced VE-cadherin phosphorylation in HUVEC cells by Western blot at 10 uM; type: cell-based; conditions: Homo sapiens
# Outline: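 Serum-starved HUVECs were pretreated for 15 min with compound (0.125-10 µM) or vehicle, then given 20 ng/mL recombinant VEGF for 5 min. RIPA lysates were loaded at equal protein (BCA, with β-actin as loading control) on SDS-PAGE. Blots were probed for phospho-VE-cadherin, stripped, and reprobed for total VE-cadherin.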
# [13] = Half life in Sprague-Dawley rat at 5.0 mg/kg, iv; type: ADME, organism-based; design: dose 5 mg/kg, route intravenous; conditions: in vivo; outline: as §2
# [14] = Clearance in Sprague-Dawley rat at 0.5 mg/kg, iv; type: ADME, organism-based; design: dose 0.5 mg/kg, route intravenous; conditions: in vivo; outline: as §2
# [15] = Plasma concentration in Sprague-Dawley rat at 0.5 mg/kg, iv; type: ADME, organism-based; design: dose 0.5 mg/kg, route intravenous; outline: as §2
# [16] = target: Ribosomal protein S6 kinase beta-1 (Homo sapiens) (UniProt P23443); assay: Inhibition of VEGF-induced phosphorylation of p70S6 at 10 uM; outline: as §1
# Chain of Ribosomal protein S6 kinase beta-1 (Homo sapiens) (P23443 whole entry, looked up): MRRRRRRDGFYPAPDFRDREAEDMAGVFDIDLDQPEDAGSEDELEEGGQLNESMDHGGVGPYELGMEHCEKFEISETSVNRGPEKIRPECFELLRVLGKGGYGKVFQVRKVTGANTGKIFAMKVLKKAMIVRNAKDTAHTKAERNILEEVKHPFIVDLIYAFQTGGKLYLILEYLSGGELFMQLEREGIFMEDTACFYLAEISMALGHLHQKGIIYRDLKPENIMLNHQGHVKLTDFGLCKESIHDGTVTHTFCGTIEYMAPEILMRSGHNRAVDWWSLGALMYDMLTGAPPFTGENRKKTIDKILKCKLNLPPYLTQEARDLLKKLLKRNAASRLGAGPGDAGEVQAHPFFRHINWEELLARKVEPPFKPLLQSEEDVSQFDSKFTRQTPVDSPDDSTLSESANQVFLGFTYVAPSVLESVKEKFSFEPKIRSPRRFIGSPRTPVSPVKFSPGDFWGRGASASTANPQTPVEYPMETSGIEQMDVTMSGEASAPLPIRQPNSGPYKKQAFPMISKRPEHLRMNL
# Chain of RAC-alpha serine/threonine-protein kinase (Homo sapiens) (P31749 whole entry): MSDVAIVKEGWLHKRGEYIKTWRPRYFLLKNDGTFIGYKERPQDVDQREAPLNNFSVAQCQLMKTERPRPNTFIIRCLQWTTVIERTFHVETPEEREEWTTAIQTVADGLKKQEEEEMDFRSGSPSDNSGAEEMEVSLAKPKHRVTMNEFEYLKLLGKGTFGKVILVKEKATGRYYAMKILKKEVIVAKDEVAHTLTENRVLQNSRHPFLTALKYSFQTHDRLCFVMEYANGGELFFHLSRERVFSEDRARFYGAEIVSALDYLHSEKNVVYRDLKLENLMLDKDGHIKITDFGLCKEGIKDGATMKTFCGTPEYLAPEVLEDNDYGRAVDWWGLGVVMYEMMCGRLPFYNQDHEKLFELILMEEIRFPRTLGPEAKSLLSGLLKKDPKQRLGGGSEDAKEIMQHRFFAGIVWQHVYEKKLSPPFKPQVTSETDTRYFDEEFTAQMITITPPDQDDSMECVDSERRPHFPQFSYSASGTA
Activity [1],pIC50 [1],SMILES,further results
inactive,–,Nc1ccc2nc(-c3cccc(O)c3)c(-c3cccc(O)c3)nc2n1,–
–,5.23,Nc1nc(N)c2ncc(-c3ccc(O)c(O)c3)nc2n1,–
–,5.89,Nc1ncnc2ncc(-c3ccc(O)c(O)c3)nc12,–
–,5.92,Nc1nc(N)c2nc(-c3ccc(O)cc3)cnc2n1,–
–,5.05,Oc1cccc(-c2nc3cncnc3nc2-c2cccc(O)c2)c1,–
–,6.71,Nc1nc(N)c2nc(-c3ccc(O)c(O)c3)cnc2n1,–
–,5.57,Nc1nc(N)c2nc(-c3ccc(O)cc3)c(-c3ccc(O)cc3)nc2n1,–
–,4.34,Oc1cccc(-c2nc3nc(O)nc(O)c3nc2-c2cccc(O)c2)c1,–
inactive,–,Nc1cncc2nc(-c3ccc(O)cc3)c(-c3ccc(O)cc3)nc12,–
inactive,–,Nc1cncc2nc(-c3cccc(O)c3)c(-c3cccc(O)c3)nc12,–
inactive,–,CCN(CC)CCOc1cccc(-c2nc3nc(N)nc(N)c3nc2-c2cccc(OCCN(CC)CC)c2)c1,–
inactive,–,Nc1ccc2nc(-c3ccc(O)c(O)c3)c(-c3ccc(O)c(O)c3)nc2n1,–
–,–,Nc1nc(N)c2nc(-c3cccc(O)c3)c(-c3cccc(O)c3)nc2n1 [TG100-115],Activity [2]: Active; C0 [3]: 7730 ng/mL; Vd [4]: 2.3 L/kg; AUC(0-inf) [5]: 124 ng·h/mL; half-life [6]: 24 min; Vd [7]: 4.4 L/kg; Cmax [8]: 3330 ng/mL; Activity [9]: Dose-dependent effect; clearance [10]: 66 mL/min/kg; Cmax [11]: 363 ng/mL; AUC(0-inf) [12]: 1380 ng·h/mL; Activity (HUVEC): Active; half-life [13]: 48 min; clearance [14]: 71 mL/min/kg; C0 [15]: 713 ng/mL; Activity [16]: Active
–,5.52,Nc1nc(N)c2ncc(-c3cccc(O)c3)nc2n1,–
–,4.49,Nc1nc(N)c2nc(-c3cccc(OCC(O)CO)c3)c(-c3cccc(OCC(O)CO)c3)nc2n1 (stereo unspecified),–
–,5.40,Nc1ncnc2nc(-c3cccc(O)c3)c(-c3cccc(O)c3)nc12,–
–,4.29,Nc1nc(NCCCN2CCOCC2)c2nc(-c3cccc(O)c3)c(-c3cccc(O)c3)nc2n1,–
–,5.33,Nc1nc(N)c2ncc(-c3ccc(O)cc3)nc2n1,–
–,5.40,Nc1ncnc2nc(-c3ccc(O)cc3)c(-c3ccc(O)cc3)nc12,–
–,4.90,COc1cccc(-c2nc3nc(N)nc(N)c3nc2-c2cccc(OC)c2)c1,–
inactive,–,Oc1cccc(-c2nc3nc(NCCCN4CCOCC4)nc(NCCCN4CCOCC4)c3nc2-c2cccc(O)c2)c1,–
inactive,–,Nc1ccc2nc(-c3ccc(O)cc3)c(-c3ccc(O)cc3)nc2n1,–
–,4.77,Nc1ccc2nc(-c3cccc(O)c3)c(-c3cccc(O)c3)nc2c1,–
–,5.07,Nc1nc(N)c2nc(-c3ccccc3)c(-c3ccccc3)nc2n1,–
–,5.29,Nc1ncnc2nc(-c3ccc(O)c(O)c3)cnc12,–

SMILES,Activity [1],pIC50 [1],further results
CCOP(=O)(OCC)Oc1cccc(-c2nc3nc(N)nc(N)c3nc2-c2cccc(OP(=O)(OCC)OCC)c2)c1,inactive,–,–
